Source: ChEMBL document CHEMBL1124794, “Synthesis, chemistry, and antineoplastic activity of alpha-halopyridinium salts: potential pyridone prodrugs of acylated vinylogous carbinolamine tumor inhibitors” (J Med Chem, 1990)

Assays:
[1] = In vivo body weight difference was determined in murine M5076 tumor system at the dose of 90 mg/kg; type: functional, Mus musculus
MX1 [2] = experiment: In vivo activity against murine MX-1 tumor system at the dose of 90 mg/kg, activity expressed as TDS; 6/6; type: functional, Mus musculus
MX1 [3] = experiment: In vivo activity against murine MX-1 tumor system at the dose of 90mg/kg, activity expressed as %T/C.; type: functional, Mus musculus
L1210 [4] = experiment: In vivo body weight difference was determined in murine L1210 tumor system at the dose of 25 mg/kg; type: functional, Mus musculus
MX1 [5] = experiment: In vivo activity against murine MX-1 tumor system at the dose of 180 mg/kg, activity expressed as TDS; 0/6; type: functional, Mus musculus
P388 [6] = experiment: In vivo body weight difference was determined against P388 Lymphocytic Leukemia in CD2F1 mice at the dose of 12.5 mg/kg; type: functional, Mus musculus
[7] = In vivo activity against murine M5076 tumor system at the dose of 90 mg/kg, activity expressed as %T/C.; type: functional, Mus musculus
MX1 [8] = experiment: In vivo body weight difference was determined in murine MX-1 tumor system at the dose of 90 mg/kg; type: functional, Mus musculus
L1210 [9] = experiment: In vivo activity against murine L1210 tumor system at the dose of 100 mg/kg, activity expressed as TDS; 0/6; type: functional, Mus musculus
Method in brief: (§1)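 L1210 lymphocytic leukemia: ascitic fluid with ca. 10^6 cells injected ip into CD2F1 mice. Dosing started 24 h after inoculation and was repeated daily for five doses in total, from solutions or suspensions made fresh each day. Toxicity day survivors were scored on day 5. Body weight difference is day 5 minus day 1. %T/C is based on median survival time versus controls.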

P388 [10] = experiment: In vivo activity against P388 Lymphocytic Leukemia in CD2F1 mice at the dose of 100 mg/kg, activity expressed as TDS; 6/6; type: functional, Mus musculus
Method in brief: (§2)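 CD2F1 mice were inoculated with ascitic fluid holding ca. 10^6 P388 cells. Drug was given daily from 24 h after inoculation, from solutions or suspensions made fresh each day, some as a saline suspension. TDS is survivors/initial animals on day 5. BWD is body weight on day 5 minus day 1. %T/C compares median survival of treated and control mice.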

P388 [11] = experiment: In vivo activity against P388 Lymphocytic Leukemia in CD2F1 mice at the dose of 12.5 mg/kg, activity expressed as % T/C; type: functional, Mus musculus; method in brief: as §2
P388 [12] = experiment: In vivo activity against P388 Lymphocytic Leukemia in CD2F1 mice at the dose of 400 mg/kg, activity expressed as TDS; 0/6; type: functional, Mus musculus; method in brief: as §2
P388 [13] = experiment: In vivo activity against P388 Lymphocytic Leukemia in CD2F1 mice at the dose of 25 mg/kg, activity expressed as % T/C; type: functional, Mus musculus; method in brief: as §2
L1210 [14] = experiment: In vivo activity against murine L1210 tumor system at the dose of 50 mg/kg, activity expressed as %T/C.; type: functional, Mus musculus; method in brief: as §1
L1210 [15] = experiment: In vivo activity against murine L1210 tumor system at the dose of 50 mg/kg, activity expressed as TDS; 6/6; type: functional, Mus musculus; method in brief: as §1
P388 [16] = experiment: In vivo activity against P388 Lymphocytic Leukemia in CD2F1 mice at the dose of 100 mg/kg, activity expressed as % T/C; type: functional, Mus musculus; method in brief: as §2
[17] = In vivo body weight difference was determined in murine M5076 tumor system at the dose of 45 mg/kg; type: functional, Mus musculus
P388 [18] = experiment: In vivo activity against P388 Lymphocytic Leukemia in CD2F1 mice at the dose of 200 mg/kg, activity expressed as TDS; 6/6; type: functional, Mus musculus; method in brief: as §2
P388 [19] = experiment: In vivo body weight difference was determined against P388 Lymphocytic Leukemia in CD2F1 mice at the dose of 50 mg/kg; type: functional, Mus musculus
P388 [20] = experiment: In vivo activity against P388 Lymphocytic Leukemia in CD2F1 mice at the dose of 50 mg/kg, activity expressed as TDS; 6/6; type: functional, Mus musculus; method in brief: as §2
L1210 [21] = experiment: In vivo activity against murine L1210 tumor system at the dose of 25 mg/kg, activity expressed as TDS; 6/6; type: functional, Mus musculus; method in brief: as §1
[22] = In vivo activity against murine M5076 tumor system at the dose of mg/kg, activity expressed as %T/C.; type: functional, Mus musculus
P388 [23] = experiment: In vivo activity against P388 Lymphocytic Leukemia in CD2F1 mice at the dose of 50 mg/kg, activity expressed as KE; type: functional, Mus musculus
P388 [24] = experiment: In vivo activity against P388 Lymphocytic Leukemia in CD2F1 mice at the dose of 50 mg/kg, activity expressed as % T/C; type: functional, Mus musculus; method in brief: as §2
[25] = In vivo activity against murine M5076 tumor system at the dose of 45 mg/kg, activity expressed as TDS; 10/10; type: functional, Mus musculus
P388 [26] = experiment: In vivo activity against P388 Lymphocytic Leukemia in CD2F1 mice at the dose of 100 mg/kg, activity expressed as KE; type: functional, Mus musculus
L1210 [27] = experiment: In vivo activity against murine L1210 tumor system at the dose of 25 mg/kg, activity expressed as KE; type: functional, Mus musculus; method in brief: as §1
P388 [28] = experiment: In vivo activity against P388 Lymphocytic Leukemia in CD2F1 mice at the dose of 25 mg/kg, activity expressed as KE; type: functional, Mus musculus
P388 [29] = experiment: In vivo activity against P388 Lymphocytic Leukemia in CD2F1 mice at the dose of 12.5 mg/kg, activity expressed as KE; type: functional, Mus musculus
P388 [30] = experiment: In vivo body weight difference was determined against P388 Lymphocytic Leukemia in CD2F1 mice at the dose of 25 mg/kg; type: functional, Mus musculus
P388 [31] = experiment: In vivo activity against P388 Lymphocytic Leukemia in CD2F1 mice at the dose of 25 mg/kg, activity expressed as TDS; 6/6; type: functional, Mus musculus; method in brief: as §2
[32] = In vivo body weight difference was determined in murine M5076 tumor system at the dose of 180 mg/kg; type: functional, Mus musculus
L1210 [33] = experiment: In vivo body weight difference was determined in murine L1210 tumor system at the dose of 50 mg/kg; type: functional, Mus musculus
L1210 [34] = experiment: In vivo activity against murine L1210 tumor system at the dose of 25 mg/kg, activity expressed as %T/C.; type: functional, Mus musculus; method in brief: as §1
[35] = In vivo activity against murine M5076 tumor system at the dose of 90 mg/kg, activity expressed as KE; type: functional, Mus musculus
P388 [36] = experiment: In vivo activity against P388 Lymphocytic Leukemia in CD2F1 mice at the dose of 12.5 mg/kg, activity expressed as TDS; 6/6; type: functional, Mus musculus; method in brief: as §2
L1210 [37] = experiment: In vivo activity against murine L1210 tumor system at the dose of 50 mg/kg, activity expressed as KE; type: functional, Mus musculus; method in brief: as §1
[38] = In vivo activity against murine M5076 tumor system at the dose of 45 mg/kg, activity expressed as KE; type: functional, Mus musculus
Method in brief: (§3)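 M5076: ascitic fluid with ca. 10^6 cells inoculated ip into CD2F1 mice. Dosing started 24 h after inoculation and was then given every 4 days for four doses in total, from solutions or suspensions made fresh each day. Toxicity day survivors were scored on day 5. Body weight difference is day 14 minus day 1. %T/C is based on median survival time versus controls.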

P388 [39] = experiment: In vivo body weight difference was determined against P388 Lymphocytic Leukemia in CD2F1 mice at the dose of 200 mg/kg; type: functional, Mus musculus
[40] = In vivo activity against murine M5076 tumor system at the dose of 90 mg/kg, activity expressed as TDS; 10/10; type: functional, Mus musculus
P388 [41] = experiment: In vivo body weight difference was determined against P388 Lymphocytic Leukemia in CD2F1 mice at the dose of 100 mg/kg; type: functional, Mus musculus
[42] = In vivo activity against murine M5076 tumor system at the dose of 180 mg/kg, activity expressed as TDS; 3/10; type: functional, Mus musculus; method in brief: as §3
[43] = Hydrolysis were done at 25 degree C in 0.05 M phosphate buffer (pH 7.4); type: ADME
Method in brief: (§4)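 Model pyridinium salts were hydrolysed to pyridones at 25 °C in 0.05 M phosphate buffer, pH 7.4. Decay of the pyridinium UV absorption maximum was monitored over time, giving pseudo-first-order k_obs and half-life.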

[44] = Half life of the compound; type: ADME
[45] = Hydrolysis at 25 degree C in 0.05 M phosphate buffer (pH 7.4); the rate was too fast to measure these conditions.; type: ADME; method in brief: as §4

CC(C)NC(=O)OCc1c(COC(=O)NC(C)C)c(-c2ccc(F)[n+](C)c2)n2c1CCC2.[I-]
BWD [1]: -1.8 g | TDS (MX1 [2]): 6 | T/C (MX1 [3]): 18% | BWD (L1210 [4]): -0.7 g | TDS (MX1 [5]): 0 | BWD (P388 [6]): 1.2 g | T/C [7]: 125% | BWD (MX1 [8]): 0.5 g | TDS (L1210 [9]): 0 | TDS (P388 [10]): 6 | T/C (P388 [11]): 112% | TDS (P388 [12]): 0 | T/C (P388 [13]): 137% | T/C (L1210 [14]): 123% | TDS (L1210 [15]): 6 | T/C (P388 [16]): 158% | BWD [17]: -0.5 g | TDS (P388 [18]): 2 | BWD (P388 [19]): 0.6 g | TDS (P388 [20]): 6 | TDS (L1210 [21]): 6 | T/C [22]: 115% | KE (P388 [23]): 0.32 | T/C (P388 [24]): 141% | TDS [25]: 10 | KE (P388 [26]): 1.54 | KE (L1210 [27]): -2.09 | KE (P388 [28]): 0.06 | KE (P388 [29]): -1.42 | BWD (P388 [30]): -0.1 g | TDS (P388 [31]): 6 | BWD [32]: -1.4 g | BWD (L1210 [33]): -0.7 g | T/C (L1210 [34]): 119% | KE [35]: -1.4 | TDS (P388 [36]): 6 | KE (L1210 [37]): -2.03 | KE [38]: -1.79 | BWD (P388 [39]): -0.1 g | TDS [40]: 10 | BWD (P388 [41]): 0.1 g | TDS [42]: 3

Cc1ccc(F)[n+](C)c1.O=S(=O)([O-])C(F)(F)F
K obs [43]: 0.0605 min⁻¹ | half-life [44]: 0.19 h

Cc1ccc(Cl)[n+](C)c1.O=S(=O)([O-])C(F)(F)F
K obs [43]: 0.000708 min⁻¹ | half-life [44]: 269 h

CCOC(=O)c1cc[n+](C)c(Br)c1.O=S(=O)([O-])C(F)(F)F
K obs [43]: 0.0002 min⁻¹ | half-life [44]: 57.7 h

CCOC(=O)c1cc[n+](C)c(F)c1.O=S(=O)([O-])C(F)(F)F
K obs [45]: Rate too fast

CCOC(=O)c1cc(Cl)[n+](C)c(Cl)c1.CS(=O)(=O)[O-]
K obs [43]: 0.114 min⁻¹ | half-life [44]: 2.1 h
